Test results: ChEMBL document CHEMBL2146426, “Antitubercular nitrofuran isoxazolines with improved pharmacokinetic properties” (Bioorg Med Chem, 2012)
Values after ≈ are worked out from the molar mass of the structure shown.

Legend:
[1] = Plasma protein binding in human at 10 uM after 4 hrs by LC/MS analysis; assay type: ADME, cell-free; settings: read-out: PPB (converted)
Method in brief: (§1)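 Compound at 10 µM (0.1% DMSO) in mouse or human plasma. Rapid equilibrium dialysis (MWCO 8K) against DPBS pH 7.4, 4 h at 37°C with orbital shaking. Both chambers matrix-matched, precipitated with acetonitrile containing warfarin internal standard, quantified by LC–MS. %Free = buffer/plasma × 100; %Bound = 100 − %Free.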

[2] = Apparent permeability of the compound from basal to apical side of human Caco2 cells at 50 umol/L after 2 hrs by UPLC/MS analysis; assay type: ADME, cell-based; settings: Caco-2
Method in brief: (§2)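 Caco-2 monolayers grown 7 days on Transwell inserts, washed with HBSS/HEPES pH 7.4. Compound at 50 µmol/L added apically or basolaterally, then 2 h at 37°C. Receiver side sampled and quantified by UPLC/MS. Papp = (dQ/dt)/(A×C0), triplicates.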

Escherichia coli = test: Antibacterial activity against Escherichia coli K12 after overnight incubation by microbroth dilution technique; assay type: functional; settings: K-12
Method in brief: (§3)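 Non-mycobacterial strains: two-fold serial dilutions in broth by CLSI microbroth dilution. Inoculum about 10^5 cfu/mL; top final drug concentration 200 µg/mL. Aerobic incubation at 37°C overnight. MIC read visually as the lowest concentration with no visible growth.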

Bacillus subtilis = test: Antibacterial activity against Bacillus subtilis ATCC 23857 after overnight incubation by microbroth dilution technique; assay type: functional; method in brief: as §3
[3] = Solubility of the compound at pH 7.4 after 18 hrs by UV spectrometry; assay type: physicochemical; settings: buffer, pH 7.4
Method in brief: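 10 mM DMSO stocks diluted 100-fold in system solution buffer pH 7.4 and held 18 h at room temperature. Filtered, diluted 1:1 with isopropanol and measured by UV (230–500 nm). Compared against a 600-fold diluted reference in buffer/isopropanol. Triplicates.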

[4] = Apparent permeability of the compound from apical to basal side of human Caco2 cells at 50 umol/L after 2 hrs by UPLC/MS analysis; assay type: ADME, cell-based; settings: Caco-2; method in brief: as §2
Staphylococcus aureus = test: Antibacterial activity against Staphylococcus aureus ATCC 29213 after overnight incubation by microbroth dilution technique; assay type: functional
Method in brief: (§4)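 Two-fold serial broth dilutions per CLSI; inoculum about 10^5 CFU/mL; top final drug concentration 200 µg/mL; incubated aerobically overnight at 37°C. MIC read visually as the lowest concentration with no visible growth.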

Enterococcus faecalis = test: Antibacterial activity against Enterococcus faecalis ATCC 3186 after overnight incubation by microbroth dilution technique; assay type: functional; method in brief: as §4
[5] = Half life in mouse liver microsomes; assay type: ADME, Microsome
Method in brief: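 Mouse liver microsomes at 0.6381 mg/mL protein in 0.1 M potassium phosphate pH 7.4 with EDTA. Reaction started with NADPH regenerating system at 37°C; six time points including 0, triplicate wells. Quenched in cold acetonitrile with warfarin internal standard, analysed by LC–MS. Half-life from a first-order least-squares fit.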

Streptococcus pyogenes = test: Antibacterial activity against Streptococcus pyogenes ATCC 700294 after overnight incubation by microbroth dilution technique; assay type: functional; method in brief: as §4
[6] = Half life in human liver microsomes; assay type: ADME, Microsome
Streptococcus pneumoniae = test: Antibacterial activity against Streptococcus pneumoniae DAW27 after overnight incubation by microbroth dilution technique; assay type: functional; method in brief: as §4
Bacillus anthracis = test: Antibacterial activity against Bacillus anthracis Sterne 34F2 after overnight incubation by microbroth dilution technique; assay type: functional; method in brief: as §3
[7] = Plasma protein binding in mouse at 10 uM after 4 hrs by LC/MS analysis; assay type: ADME, cell-free; settings: read-out: PPB (converted); method in brief: as §1

Row | Compound | fraction unbound at 4 h, 10 µM [1] | Papp B→A at 2 h, 50 µM [2] | MIC (Escherichia coli) | MIC (Bacillus subtilis) | solubility at 18 h [3] | Papp A→B at 2 h, 50 µM [4] | MIC (Staphylococcus aureus) | MIC (Enterococcus faecalis) | half-life [5] | MIC (Streptococcus pyogenes) | half-life [6] | MIC (Streptococcus pneumoniae) | MIC (Bacillus anthracis) | fraction unbound at 4 h, 10 µM [7]
1 | O=[N+]([O-])c1ccc(C2=NOC(c3ccc(N4CC[S+]([O-])CC4)cc3)C2)o1 (stereo unspecified) | 0.223 | 27.2 ×10⁻⁶ cm/s | 100 µg/mL (≈ 266 µM) | 6.25 µg/mL (≈ 16.6 µM) | 28.9 µg/mL (≈ 77 µM) | 24.2 ×10⁻⁶ cm/s | 6.25 µg/mL (≈ 16.6 µM) | 100 µg/mL (≈ 266 µM) | 0.87 h | 50 µg/mL (≈ 133 µM) | 4.53 h | 50 µg/mL (≈ 133 µM) | 12.5 µg/mL (≈ 33.3 µM) | 0.178
2 | CN1CCN(c2ccc(C3CC(c4ccc([N+](=O)[O-])o4)=NO3)cc2F)C(=O)C1 (stereo unspecified) | 0.391 | 38.6 ×10⁻⁶ cm/s | 200 µg/mL (≈ 515 µM) |  | 29.2 µg/mL (≈ 75.2 µM) | 27 ×10⁻⁶ cm/s | 6.25 µg/mL (≈ 16.1 µM) | 100 µg/mL (≈ 257 µM) | 0.62 h | 50 µg/mL (≈ 129 µM) | 4.81 h | 50 µg/mL (≈ 129 µM) | 25 µg/mL (≈ 64.4 µM) | 0.172
3 | O=C1COCCN1c1ccc(C2CC(c3ccc([N+](=O)[O-])o3)=NO2)cn1 (stereo unspecified) | 0.398 | 45.7 ×10⁻⁶ cm/s | 25 µg/mL (≈ 69.8 µM) | 12.5 µg/mL (≈ 34.9 µM) | 21.9 µg/mL (≈ 61.2 µM) | 8.61 ×10⁻⁶ cm/s | 12.5 µg/mL (≈ 34.9 µM) | > 200 µg/mL | 1.01 h |  | 1.52 h | 50 µg/mL (≈ 140 µM) | 25 µg/mL (≈ 69.8 µM) | 0.411
4 | CN1CCN(c2ccc(C3CC(c4ccc([N+](=O)[O-])o4)=NO3)cn2)C(=O)C1 (stereo unspecified) | 0.511 | 33.3 ×10⁻⁶ cm/s | 50 µg/mL (≈ 135 µM) | 25 µg/mL (≈ 67.3 µM) | 28.9 µg/mL (≈ 77.8 µM) | 36.6 ×10⁻⁶ cm/s | 12.5 µg/mL (≈ 33.7 µM) | 100 µg/mL (≈ 269 µM) | 0.35 h | 50 µg/mL (≈ 135 µM) | 4.24 h | 50 µg/mL (≈ 135 µM) | 25 µg/mL (≈ 67.3 µM) | 0.402
5 | O=[N+]([O-])c1ccc(C2=NOC(c3ccc(N4CCOCC4)c(F)c3)C2)o1 (stereo unspecified) | 0.066 |  | > 200 µg/mL | 200 µg/mL (≈ 554 µM) | 3.2 µg/mL (≈ 8.86 µM) |  | 25 µg/mL (≈ 69.2 µM) | 200 µg/mL (≈ 554 µM) |  | 200 µg/mL (≈ 554 µM) |  | 200 µg/mL (≈ 554 µM) | 12.5 µg/mL (≈ 34.6 µM) | 0.061
6 | O=C1COCCN1c1ccc(C2CC(c3ccc([N+](=O)[O-])o3)=NO2)cc1 (stereo unspecified) | 0.357 | 56.5 ×10⁻⁶ cm/s | 25 µg/mL (≈ 70 µM) | 6.25 µg/mL (≈ 17.5 µM) | 25.9 µg/mL (≈ 72.4 µM) | 12.6 ×10⁻⁶ cm/s | 6.25 µg/mL (≈ 17.5 µM) | > 200 µg/mL | 1.4 h | 100 µg/mL (≈ 280 µM) | 10 h | 200 µg/mL (≈ 560 µM) | 25 µg/mL (≈ 70 µM) | 0.34
7 | O=[N+]([O-])c1ccc(C2=NOC(c3ccc(N4CCSCC4)cc3)C2)o1 (stereo unspecified) | 0.015 | 11.4 ×10⁻⁶ cm/s | > 200 µg/mL |  | 1.9 µg/mL (≈ 5.29 µM) | 9.62 ×10⁻⁶ cm/s |  | 100 µg/mL (≈ 278 µM) | 0.04 h | > 200 µg/mL | 0.21 h |  |  | 0.013
8 | O=C1COCCN1c1ccc(C2CC(c3ccc([N+](=O)[O-])o3)=NO2)cc1F (stereo unspecified) | 0.292 | 42.4 ×10⁻⁶ cm/s | > 200 µg/mL |  | 12.6 µg/mL (≈ 33.5 µM) | 15.4 ×10⁻⁶ cm/s | 6.25 µg/mL (≈ 16.7 µM) | 200 µg/mL (≈ 533 µM) | 1.38 h | 100 µg/mL (≈ 266 µM) | 8.31 h | 200 µg/mL (≈ 533 µM) | 25 µg/mL (≈ 66.6 µM) | 0.203
